The structures appear in SMILES notation. Active and inactive are the calls of the source. No cut-off for these calls is given here.

Data set [1] in a line: Antioxidant activity assessed as DPPH radical scavenging activity shaken for 1 min and incubated under dark condition for 30 mins by spectrophotometric analysis. The class given is functional. The procedure, abridged:
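DPPH at 0.004% w/v and compounds were made in methanol, mixed 1.5 mL to 1 mL, shaken 1 min at 37 °C, then kept 30 min in the dark. Absorbance was read at 517 nm and % scavenging calculated against a DPPH-plus-methanol control. […] Triplicate, mean.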

Data set [2] deals with T1, Xanthine dehydrogenase/oxidase (Bos taurus, UniProt P80457). Kind of data set: Inhibition of bovine milk xanthine oxidase using xanthine as substrate preincubated for 5 mins followed by substrate addition by UV-visible spectrophotometry.
T1 sequence (P80457 whole entry): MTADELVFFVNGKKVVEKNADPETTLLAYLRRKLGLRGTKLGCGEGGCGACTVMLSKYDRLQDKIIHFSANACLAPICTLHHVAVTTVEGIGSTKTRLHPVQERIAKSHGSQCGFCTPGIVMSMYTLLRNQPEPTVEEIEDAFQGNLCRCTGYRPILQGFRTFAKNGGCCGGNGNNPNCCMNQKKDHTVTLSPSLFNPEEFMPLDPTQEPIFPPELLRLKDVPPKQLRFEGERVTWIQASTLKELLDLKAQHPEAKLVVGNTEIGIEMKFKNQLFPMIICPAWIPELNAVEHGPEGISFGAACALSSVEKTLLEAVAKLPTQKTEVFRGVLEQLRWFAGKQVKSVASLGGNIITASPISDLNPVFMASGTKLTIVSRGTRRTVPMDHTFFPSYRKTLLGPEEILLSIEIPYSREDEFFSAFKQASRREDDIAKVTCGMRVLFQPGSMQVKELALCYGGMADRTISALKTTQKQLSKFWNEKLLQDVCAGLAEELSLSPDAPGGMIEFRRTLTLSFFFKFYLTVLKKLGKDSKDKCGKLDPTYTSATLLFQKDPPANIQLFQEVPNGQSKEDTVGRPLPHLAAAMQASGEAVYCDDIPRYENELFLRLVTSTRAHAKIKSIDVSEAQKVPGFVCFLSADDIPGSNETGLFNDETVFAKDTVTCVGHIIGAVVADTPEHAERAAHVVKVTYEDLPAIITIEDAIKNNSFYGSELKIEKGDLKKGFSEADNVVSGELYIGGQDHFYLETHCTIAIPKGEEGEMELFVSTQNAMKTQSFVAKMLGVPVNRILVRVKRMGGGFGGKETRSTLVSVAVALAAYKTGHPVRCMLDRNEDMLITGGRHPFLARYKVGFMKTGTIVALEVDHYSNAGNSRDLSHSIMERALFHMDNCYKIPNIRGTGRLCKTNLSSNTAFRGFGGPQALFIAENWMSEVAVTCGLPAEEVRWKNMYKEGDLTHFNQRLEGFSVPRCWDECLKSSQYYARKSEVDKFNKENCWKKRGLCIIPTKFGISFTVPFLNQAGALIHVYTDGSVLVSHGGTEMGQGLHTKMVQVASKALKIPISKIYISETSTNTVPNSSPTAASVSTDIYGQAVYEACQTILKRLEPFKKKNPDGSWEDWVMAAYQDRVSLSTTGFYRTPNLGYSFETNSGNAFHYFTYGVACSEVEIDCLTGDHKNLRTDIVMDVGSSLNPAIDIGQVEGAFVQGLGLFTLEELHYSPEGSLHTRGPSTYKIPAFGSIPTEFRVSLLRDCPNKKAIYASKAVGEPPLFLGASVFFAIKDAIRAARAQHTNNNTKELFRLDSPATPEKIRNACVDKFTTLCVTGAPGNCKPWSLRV
Data set [3] has as its system Mus musculus. Kind of data set: Anti-hyperuricemic effect in Swiss albino mouse model of potassium oxonate-induced hyperuricemia model assessed as serum uric acid level at 1 to 10 mg/kg, po treated 1 hr post potassium oxonate addition and measured after 30 mins by ERBA method (reference value: 5.9 +/- 0.42 mg/dl). The class given is functional. The procedure, abridged:
(§1)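 Male Swiss albino mice, […], 25–30 g, n = 6 per group, fasted 6 h from feed. Xanthine 500 mg/kg was given orally, then potassium oxonate 300 mg/kg ip 30 min later, both in 0.5% CMC. Compounds were dosed orally 1 h after oxonate. Retro-orbital blood was drawn 2 h after PO+Xn, and serum uric acid was read by kit at 505 nm (5 min, 37 °C). Mean ± S.E.M., ANOVA/Tukey.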

Data set [4] has as its system Mus musculus. Kind of data set: Anti-hyperuricemic effect in Swiss albino mouse model of potassium oxonate-induced hyperuricemia model assessed as reduction in serum uric acid level at 0.55 mg/kg, po treated 1 hr post potassium oxonate addition and measured after 30 mins by ERBA method. The note with it: 0.5 mg/kg, in the assay text read “0.5 mg/kg” for “0.55 mg/kg”. Type of data set: functional, organism-based. The procedure, abridged:
as §1

Data set [5] concerns Mus musculus. As to the kind of experiment: Anti-hyperuricemic effect in Swiss albino mouse model of potassium oxonate-induced hyperuricemia model assessed as reduction in serum uric acid level treated orally 1 hr post potassium oxonate addition and measured after 30 mins by ERBA method. Type of data set: functional, organism-based. The procedure, abridged:
as §1

The test system of data set [6] is Mus musculus. Kind of data set: Anti-hyperuricemic effect in Swiss albino mouse model of potassium oxonate-induced hyperuricemia model assessed as serum uric acid level at 5 mg/kg, po treated 1 hr post potassium oxonate addition and measured after 30 mins by ERBA method (reference value: 5.9 +/- 0.42 mg/dl). The class given is functional. The procedure, abridged: as §1

Data set [7] can be described thus: Acute toxicity in potassium oxonate-induced Swiss albino mouse hyperuricemic model assessed as induction of abnormal behavior at 2000 mg/kg, po measured after 24 hrs. The note with it: in vivo.
Data set [8] deals with T1, Xanthine dehydrogenase/oxidase. Kind of data set: Competitive mixed type inhibition of bovine milk xanthine oxidase using xanthine as substrate preincubated for 5 mins followed by substrate addition by UV-visible spectrophotomety based Lineweaver-Burk plot analysis. The note with it: cattle. The procedure, abridged: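 Bovine milk xanthine oxidase was assayed in 50 mM potassium phosphate (pH 7.6) at 25 °C, with uric acid formation followed at 293 nm. Enzyme was preincubated 5 min with inhibitor in 1% v/v DMSO, and the reaction was started with xanthine. Inhibition mode came from Lineweaver–Burk plots.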

Data set [9] deals with Mus musculus. Kind of data set: Anti-hyperuricemic effect in Swiss albino mouse model of potassium oxonate-induced hyperuricemia model assessed as serum uric acid level at 10 mg/kg, po treated 1 hr post potassium oxonate addition and measured after 30 mins by ERBA method (reference value: 5.9 +/- 0.42 mg/dl). The class given is functional.

In the case of `COc1ccc(-c2cc(=O)c3c(ccc4ccccc43)o2)cc1`, the IC50 in data set [1] and in data set [2] was more than 20 µM in each case.
In the case of `O=c1cc(-c2cccc([N+](=O)[O-])c2)oc2ccc3ccccc3c12`, the IC50 in data set [1] and in [2] was more than 20 µM each time.
`O=c1cc(-c2ccccc2F)oc2ccc3ccccc3c12`: the IC50 (as a rule, the point on the concentration scale where inhibition reaches its midpoint) in data set [1] is more than 20 µM; in data set [2], 14.7 µM.
Take `O=c1cc(-c2ccc(Br)cc2)oc2c1ccc1ccccc12`: the figures for the Activity in [3] and in data set [5] were 1.8 to 2.8 mg/dL and “Dose-dependent effect”, respectively. Also, in data set [4], the inhibition result was “inactive”. Besides, the figures for the IC50 in data set [1] and in data set [2] were 0.35 µM and 8.93 µM, respectively.
With `O=c1cc(-c2cccc(F)c2)oc2c1ccc1ccccc12`, the IC50 in data set [1] was 10.1 µM; in data set [2], more than 20 µM.
Take `Cc1ccc(-c2cc(=O)c3ccc4ccccc4c3o2)cc1`: the IC50 in data set [1] is 6.5 µM; in [2], more than 20 µM.
For `O=c1cc(-c2ccccc2)oc2ccc3ccccc3c12` [BETA-NAPHTHOFLAVONE], the IC50 in [1] and in [2] was more than 20 µM throughout.
Regarding `O=c1cc(-c2ccccc2I)oc2ccc3ccccc3c12`, the IC50 in [1] and in data set [2] was more than 20 µM throughout.
Turning to `O=c1cc(-c2cccc(Cl)c2Cl)oc2ccc3ccccc3c12`, the half-inhibitory concentration (IC50) is more than 20 µM in data set [1] and 18.6 µM in [2].
As for `Cc1nc(-c2ccc(OCC(C)C)c(C#N)c2)sc1C(=O)O` [FEBUXOSTAT], the Activity in [6] was found to be 1.5 mg/dL.
Take `O=c1cc(-c2cc(F)cc(F)c2)oc2ccc3ccccc3c12`: in data set [6], the result was Active. Moreover, the Activity in data set [3] is 1.8 to 2.8 mg/dL; in data set [5], “Dose-dependent effect”; in [7], “Non-Toxic”. In addition, in data set [4], the inhibition result was “inactive”. The results for the IC50 in data set [1] and in [2] were more than 20 µM and 7.67 µM, respectively.
Turning to `O=c1cc(-c2cccc(F)c2)oc2ccc3ccccc3c12`, the IC50 in data set [1] and in [2] was more than 20 µM throughout.
For the molecule `O=c1cc(-c2ccccc2Br)oc2ccc3ccccc3c12`, the IC50 in [1] was more than 20 µM; in data set [2], 17.1 µM.
Turning to `O=c1cc(-c2ccccc2I)oc2c1ccc1ccccc12`, the IC50 worked out at 7.33 µM in [1] and 19.4 µM in data set [2].
Regarding `O=c1cc(-c2ccc([N+](=O)[O-])cc2)oc2ccc3ccccc3c12`, the Activity entry in data set [5] was “Dose-dependent effect”. Further, the IC50 in data set [1] is more than 20 µM; in [2] it was 5.21 µM. The “inhibition (INH)” value in data set [8] was “Active”. Moreover, the outcome in data set [9] was Active.
For `O=c1cc(-c2cccc(Br)c2)oc2c1ccc1ccccc12`, the values for the IC50 in data set [1] and in [2] were 5.98 µM and more than 20 µM, respectively.
On to `O=c1cc(-c2cc([N+](=O)[O-])cc([N+](=O)[O-])c2)oc2ccc3ccccc3c12`, for which the IC50 in [1] and in data set [2] was more than 20 µM throughout.
On to `O=c1cc(-c2ccccc2F)oc2c1ccc1ccccc12`, for which the Activity was 1.8 to 2.8 mg/dL in [3], “Dose-dependent effect” in data set [5] and “Non-Toxic” in [7]. Also, the inhibition result in data set [4] is “inactive”. The IC50 in data set [1] was 4.73 µM; in data set [2], 4.94 µM.
Consider `O=c1cc(-c2ccc([N+](=O)[O-])cc2)oc2c1ccc1ccccc12`, for which the Activity entry in [5] was “Dose-dependent effect”. For the same molecule, the IC50 in data set [1] worked out at 0.62 µM; in data set [2], 1.95 µM. Also, in data set [9], the result was inactive.
Consider `O=c1cc(-c2ccccc2Br)oc2c1ccc1ccccc12`, for which the IC50 is 9.9 µM in [1] and 16.8 µM in data set [2].
Turning to `O=c1cc(-c2ccc(F)cc2)oc2ccc3ccccc3c12`, the IC50 was more than 20 µM in data set [1] and 12.4 µM in data set [2].
In the case of `O=c1cc(-c2cccc(Cl)c2)oc2ccc3ccccc3c12`, the IC50 in data set [1] and in [2] was more than 20 µM in each case.
For `COc1ccc(-c2cc(=O)c3ccc4ccccc4c3o2)cc1`, the IC50 in [1] was 4.27 µM; in data set [2], 18.9 µM.
On to `Cc1ccc(-c2cc(=O)c3c(ccc4ccccc43)o2)cc1`, for which the IC50 in data set [1] and in [2] was more than 20 µM in each case.
Turning to `O=c1cc(-c2cccc(Cl)c2)oc2c1ccc1ccccc12`, the IC50 is 7.75 µM in [1] and more than 20 µM in data set [2].
In the case of `O=c1cc(-c2cccc(Cl)c2Cl)oc2c1ccc1ccccc12`, the IC50 was 10.9 µM in data set [1] and more than 20 µM in data set [2].
In the case of `O=c1cc(-c2ccccc2)oc2c1ccc1ccccc12` [ALPHA-NAPHTHOFLAVONE], the values for the IC50 in data set [1] and in [2] were 15.6 µM and more than 20 µM, respectively.
For `O=c1cc(-c2cccc([N+](=O)[O-])c2)oc2c1ccc1ccccc12`, the IC50 in [1] is 8.24 µM; in [2] it was more than 20 µM.
For `O=c1cc(-c2ccc(F)cc2)oc2c1ccc1ccccc12`, the Activity entry in data set [5] is “Dose-dependent effect”. Further, the figures for the IC50 in [1] and in data set [2] were 0.83 µM and 0.62 µM, respectively. The result in data set [9] was inactive.
Consider `Oc1ncnc2[nH]ncc12` [ALLOPURINOL], for which, in data set [9], the Activity came out at 1.8 mg/dL.
On to `O=c1cc(-c2cc(F)cc(F)c2)oc2c1ccc1ccccc12`, for which the Activity in data set [3] is 1.8 to 2.8 mg/dL; in data set [5], “Dose-dependent effect”. Further, in data set [4], the inhibition result was “inactive”. Moreover, the figures for the IC50 in data set [1] and in data set [2] were 3.14 µM and 6.95 µM, respectively.
As for `O=c1cc(-c2ccc(Br)cc2)oc2ccc3ccccc3c12`, the result in data set [6] was Active. The Activity in data set [3] is 1.8 to 2.8 mg/dL; in data set [5], “Dose-dependent effect”. Moreover, in data set [4], the inhibition entry is “inactive”. Moreover, the IC50 in data set [1] was more than 20 µM; in data set [2], 8.9 µM.
`O=c1cc(-c2cc([N+](=O)[O-])cc([N+](=O)[O-])c2)oc2c1ccc1ccccc12`: the IC50 in [1] was 5.55 µM; in data set [2] it was more than 20 µM.
For `O=c1cc(-c2cccc(Br)c2)oc2ccc3ccccc3c12`, in that order: more than 20 µM and more than 20 µM.
